XiGFP reactiv = activators of X-chromosome reactivation in mouse fibroblasts | XiGFP mouse fibroblasts, % GFP-positive cells imaging, 3 d; cells co-treated with 5-aza-dC sensitizer; scaled so ellipticine positive control = 100% | activation, % at 7.58 µM | hit rate 0.055% among 360,000 | AID 743238;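 active = mean normalized replicate activation at least 10% and every replicate at or above 10%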
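Material: SV40-immortalized XiGFP fibroblast cells, line 68-5-11 | Buffer or medium: DMEM containing 5-aza-dC | Dosing: One concentration, pinned | Times: 3 d treatment, 15 min room-temperature fixation | Controls: Ellipticine 6 µM positive control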
EWS-Fli block = inhibitors of EWS/Fli oncoprotein transcriptional activity; inhibition, % at 12.6 µM; A673 NR0B1-luciferase reporter, viability-normalised; hit rate 0.67% among 350,000;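 active = mean inhibition of at least 50% after viability correction, with every replicate also passing that limit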;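 note: firefly luciferase signal divided by Alamar Blue viability fluorescence both relative to DMSO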
TWEAK Fn14 block = inhibitors of TWEAK-Fn14 interaction signaling; AID 1159606; TWEAK-stimulated Fn14 reporter cells, luciferase luminescence, 8 h; inhibition, % at 10 µM; hit rate 2% among 360,000; in the data active = inhibition above about 50%
FN deposit inh = fibronectin deposition inhibition. hit rate 0.086% among 350,000. AH1F fibroblasts, Alexa488-fibronectin deposition fluorescence, overnight. AID 743247. inhibition, % at 12.6 µM;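 active = mean inhibition across replicates of 30% or more, regardless of how many single replicates reach that level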
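Assay system: AH1F fibroblast monolayer, labelled fibronectin deposition. Amount: 10000 cells per well. Also added: labelled fibronectin 24 nM. Compound: single-point pinned compound. Incubation: cell attachment 1 h, compound and FN exposure overnight. Detection: fluorescence after three HBSS washes, excitation 485 nm, emission 525 nm. Read-out: inhibition of fibronectin deposition signal.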
LGR2 antag = blocks bursicon-induced cAMP signaling via Drosophila LGR2. HEK293 LGR2, CRE-luciferase, bursicon-stimulated, 4 h. inhibition, % at 9.99 µM. hit rate 0.35% among 380,000. AID 720647;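 active = drop in luminescence signal, shown as inhibition above about 50% in the replicate tests, limit read from the data, passing the limit was not always enough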;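 note: agonist challenge used bursicon conditioned medium at about half maximal strength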
TROY NFkB inh = inhibitors of TROY-dependent NF-kB signaling. Q293 LMP1-TROYcd NF-kB luciferase reporter, 4 h. inhibition, % at 10 µM. AID 1347056. hit rate 0.98% among 360,000;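 active = compounds whose plate-normalised and pattern-corrected inhibition of the luciferase reporter signal at the single screening dose is 50% or more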
Each line names hits and unclear results; the compound was inactive in the other large screens. Shown are actives, neighbours in structure and some others; about 2.3% of the full set was active somewhere.

Cc1ccc(S(=O)(=O)N2CCCCC2)cc1NCC(=O)Nc1ccc(Br)cc1F	TWEAK Fn14 block 80, TROY NFkB inh 53
CCOc1ccc(S(=O)(=O)N(C)c2ccc(OCC(=O)Nc3nc4ccccc4s3)cc2)cc1	TWEAK Fn14 block 74 (no result: EWS-Fli block)
Cc1ccc([C@H]2C(C(=O)O)=CC[C@@H](c3cccc(Cl)c3)N2S(=O)(=O)c2ccc(C)cc2)cc1	none
C[N+](C)(C)CCC(=O)N1C/C(=C/c2ccccc2)C(=O)/C(=C\c2ccccc2)C1	EWS-Fli block 58
O=C(CCCNS(=O)(=O)c1ccc(F)cc1)Nc1ccc(F)cc1	TWEAK Fn14 block 97
C[C@@H]1CN([C@@H](C)CO)C(=O)c2cc(NS(=O)(=O)c3ccc(Cl)cc3)ccc2O[C@@H]1CN(C)C(=O)Nc1cccc2ccccc12	none (no result: TWEAK Fn14 block, TROY NFkB inh)
CCOc1ccc(N=C(NN)c2ccc3ccccc3n2)cc1	TWEAK Fn14 block 94, LGR2 antag inconclusive, TROY NFkB inh 87 (no result: EWS-Fli block)
COC(=O)c1cc(C(=O)c2cc(Cl)ccc2O)coc1=N	TWEAK Fn14 block 70
COc1ccc(N(C(=O)CCl)C(C(=O)NC2CCCCC2)c2cccnc2)cc1 (stereo unspecified)	none (no result: EWS-Fli block)
NC(=O)C1CCN(C(=O)/C=C/c2cccc(Br)c2)CC1	none
COc1ccccc1C#Cc1ccc([C@H]2[C@@H](C#N)N(C(=O)C3CCC3)[C@H]2CO)cc1	none (no result: TWEAK Fn14 block, TROY NFkB inh)
CCC(=O)N[C@@H]1C=C[C@H](CC(=O)NCc2ccccc2OC)O[C@@H]1CO	none (no result: TWEAK Fn14 block, FN deposit inh, TROY NFkB inh)
C[C@@H](O)C#Cc1ccc2c(c1)O[C@H](CN(C)C(=O)C1CC1)[C@@H](C)CN([C@@H](C)CO)S2(=O)=O	none (no result: TWEAK Fn14 block, TROY NFkB inh)
Cc1cc(Sc2ncnc(N)c2[N+](=O)[O-])ncn1	TWEAK Fn14 block 51 (no result: XiGFP reactiv, EWS-Fli block, FN deposit inh, LGR2 antag)
C[C@@H]1CN([C@@H](C)CO)C(=O)c2cc(NS(=O)(=O)c3cn(C)cn3)ccc2O[C@@H]1CN(C)Cc1ccc2c(c1)OCO2	none (no result: TWEAK Fn14 block, FN deposit inh, TROY NFkB inh)
O=C(NC(NNc1ccc([N+](=O)[O-])cc1)(C(F)(F)F)C(F)(F)F)c1ccccc1Cl	none (no result: XiGFP reactiv, EWS-Fli block, LGR2 antag)
Cc1ccc2nc(-c3ccc(NC(=O)CSCC(=O)O)cc3)sc2c1	none
N#CCc1ccc(NC(=O)/C=C/c2ccc([N+](=O)[O-])o2)cc1	TWEAK Fn14 block 61 (no result: XiGFP reactiv, EWS-Fli block, FN deposit inh, LGR2 antag)
O=C(CSc1nnc(-c2cccnc2)s1)Nc1ccnc2ccccc12	TWEAK Fn14 block 61 (no result: EWS-Fli block)
CCC(=O)c1ccc2c(c1)OCCO2	none
CCOc1ccc(NC(=O)CCCc2cc(-c3ccc(OCC)cc3)on2)cc1	none (no result: XiGFP reactiv, EWS-Fli block, LGR2 antag)
COc1ccc(NS(=O)(=O)c2cc(NC(=O)c3cncc(Br)c3)ccc2OC)cc1	TWEAK Fn14 block 52
CC(C)NC(=O)Nc1cccc2c1O[C@@H](CN(C)C(=O)NC(C)C)[C@H](C)CN(C)C2=O	none (no result: EWS-Fli block, TWEAK Fn14 block, LGR2 antag, TROY NFkB inh)
O=[N+]([O-])c1cc(C(F)(F)F)cc([N+](=O)[O-])c1NCCNC(=S)Nc1cccc(F)c1	TROY NFkB inh 68
CN1/C(=C/C(=O)c2nc(S(C)(=O)=O)ncc2Cl)C(C)(C)c2ccccc21	TWEAK Fn14 block 84, TROY NFkB inh 70 (no result: XiGFP reactiv, EWS-Fli block, FN deposit inh, LGR2 antag)
COc1cc(-c2coc3c(C(=O)NCc4ccc(N(C)C)cc4)cccc23)ccc1O	none
CCCc1cc(C(=O)Nc2ccc(C(=O)c3ccccc3)cc2)n(C)n1	none (no result: FN deposit inh)
O=c1c2c(nc3cc(-c4ccc(F)cc4)[nH]n13)CCCC2	TWEAK Fn14 block 80, LGR2 antag inconclusive, TROY NFkB inh 56 (no result: XiGFP reactiv, EWS-Fli block, FN deposit inh)
COc1cccc(S(=O)(=O)N[C@H]2CC[C@@H](CCn3cc(-c4ccccn4)nn3)O[C@@H]2CO)c1	none (no result: TWEAK Fn14 block, FN deposit inh, TROY NFkB inh)
Cc1ccc(Cl)cc1S(=O)(=O)N1CCC(C(=O)NC2CCN(Cc3ccccc3)CC2)CC1	TWEAK Fn14 block 52
CN1CCN(/N=C/c2ccc(N(c3ccccc3)c3ccccc3)cc2)CC1	LGR2 antag 78, TROY NFkB inh 64
COc1ccc(NC(=O)COc2ccccc2C(N)=O)cc1S(=O)(=O)N1CCCCC1	none
COc1ccc(-c2cc(CCCC(=O)NCc3ccccn3)no2)cc1	TWEAK Fn14 block 86
C[C@H]1CN([C@@H](C)CO)C(=O)Cc2cc(NC(=O)CCN3CCOCC3)ccc2O[C@H]1CN(C)Cc1ccccc1	none (no result: TWEAK Fn14 block, FN deposit inh, TROY NFkB inh)
O=C(CCN1N=C(c2ccccc2)CCC1=O)NCC1COc2ccccc2O1 (stereo unspecified)	TWEAK Fn14 block 75
c1ccc(N2CCN(c3nc4cc5c(cc4s3)OCO5)CC2)cc1	none (no result: XiGFP reactiv, EWS-Fli block, LGR2 antag)
Oc1ccccc1-c1cc(-c2cccc(F)c2)n[nH]1	none (no result: XiGFP reactiv, EWS-Fli block, FN deposit inh, LGR2 antag)
CC1=NN(c2ccccc2)C(=O)C1N=Nc1cccc(O)c1 (stereo unspecified)	none
